# Experimental data published in ChEMBL document CHEMBL1773037, “Evaluation of superior BACE1 cleavage sequences containing unnatural amino acids” (Bioorg Med Chem, 2011).
# Substrate: CC[C@H](C)[C@H](N)C(=O)N[C@@H](CCCCN)C(=O)N[C@H](C(=O)N[C@@H](CCC(=O)O)C(=O)N[C@@H](CCC(=O)O)C(=O)N[C@H](C(=O)N[C@@H](CO)C(=O)N[C@@H](CCC(=O)O)C(=O)N[C@H](C(=O)N[C@@H](CC(N)=O)C(=O)N[C@@H](CC(C)C)C(=O)N[C@@H](CC(=O)O)C(=O)N[C@@H](C)C(=O)N[C@@H](CCC(=O)O)C(=O)N[C@@H](Cc1ccccc1)C(=O)N[C@@H](CCCNC(=N)N)C(=O)N[C@@H](Cc1cnc[nH]1)C(=O)N[C@@H](CC(=O)O)C(=O)N[C@@H](CO)C(=O)NCC(N)=O)C(C)C)[C@@H](C)CC)[C@@H](C)O
# Assay: Activity of recombinant BACE assessed as substrate cleavage at 105 uM after 15 mins by HPLC analysis
# Outline: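 Kinetic run: rBACE1 (33 nM) added to eicosapeptide amide at final concentrations 0–105, 37 °C, 15 min. Aliquots analysed by HPLC, and initial rates taken from the decrease in substrate peak area. Km obtained from a plot of [S]/v versus [S]. Measurements done three times and averaged.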
protein,measurement,value
"Beta-secretase 1 (Homo sapiens), P56817 (protein) MAQALPWLLLWMGAGVLPAHGTQHGIRLPLRSGLGGAPLGLRLPRETDEEPEEPGRRGSFVEMVDNLRGKSGQGYYVEMTVGSPPQTLNILVDTGSSNFAVGAAPHPFLHRYYQRQLSSTYRDLRKGVYVPYTQGKWEGELGTDLVSIPHGPNVTVRANIAAITESDKFFINGSNWEGILGLAYAEIARPDDSLEPFFDSLVKQTHVPNLFSLQLCGAGFPLNQSEVLASVGGSMIIGGIDHSLYTGSLWYTPIRREWYYEVIIVRVEINGQDLKMDCKEYNYDKSIVDSGTTNLRLPKKVFEAAVKSIKAASSTEKFPDGFWLGEQLVCWQAGTTPWNIFPVISLYLMGEVTNQSFRITILPQQYLRPVEDVATSQDDCYKFAISQSSTGTVMGAVIMEGFYVVFDRARKRIGFAVSACHVHDEFRTAAVEGPFVTLDMEDCGYNIPQTDESTLMTIAYVMAAICALFMLPLCLMVCQWRCLRCLRQQHDDFADDISLLK",Km,5.5 µM
same,kcat,1720 s⁻¹
